ChEMBL document CHEMBL5120741, “Small molecule-mediated induction of endoplasmic reticulum stress in cancer cells” (RSC Med Chem, 2021)
pIC50: −log10 of the molar value. Calls of active or inactive are those of the source. The calls are words filed in the database; no cut-off is given here.

Assays:
HeLa [1] = assay: Induction of autophagy in human HeLa cells assessed as increase in LC3B level measured after 24 hrs by confocal microscopic analysis relative to control; type: functional
In short: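 HeLa cells treated 24 h, fixed in paraformaldehyde, permeabilized with 0.1% Tween-20 buffer, anti-LC3B primary 4 h, Alexa Fluor 488 secondary, DAPI nuclei; confocal imaging, green signal as fold over control.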

HeLa [2] = assay: Cytotoxicity against human HeLa cells assessed as cell killing at 30 uM after 24 hrs by MTT assay
HeLa [3] = assay: Cytotoxicity against human HeLa cells assessed as cell viability after 24 hrs by MTT assay; type: functional, cell-based
In short: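 HeLa cells from NCCS incubated 24 h with compound across a concentration range (single-point screen at 30 μM); viability read by MTT assay; IC50 from dose-response; significance by two-way ANOVA.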

HeLa [4] = assay: Induction of ERstress in human HeLa cells assessed as increase in lipid level measured after 24 hrs by Oil-red-O staining analysis; type: functional, cell-based
In short: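 Lipid content: HeLa cells exposed 24 h, stained with Oil Red O plus DAPI for nuclei, viewed by confocal microscopy against untreated control.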

[5] = Induction of ERstress in human HeLa cells assessed as increase in caspase-12 expression level measured after 24 hrs by Western blot analysis relative to control; type: functional
In short: (§1)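 HeLa cells treated 24 h, lysed, proteins separated by gel electrophoresis and immunoblotted for BiP, CHOP, IRE1α, PERK or caspase-12; expression given as fold change over untreated control.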

HeLa [6] = assay: Induction of apoptosis in human HeLa cells assessed as increase in early apoptotic cells level measured after 24 hrs in presence of 50 uM of chloroquine by annexin-V-PI staining based flow cytometry (reference value: 1.26%); type: functional
In short: (§2)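 Apoptosis by flow cytometry: HeLa cells treated 24 h alone or with 50 μM chloroquine, stained with Annexin V-FITC and propidium iodide; early and late apoptotic fractions reported as % cells.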

HeLa [7] = assay: Induction of apoptosis in human HeLa cells assessed as increase in late apoptotic cells level measured after 24 hrs by annexin-V-PI staining based flow cytometry (reference value: 0.08%); type: functional; in short: as §2
HeLa [8] = assay: Induction of apoptosis in human HeLa cells assessed as increase in early apoptotic cells level measured after 24 hrs by annexin-V-PI staining based flow cytometry (reference value: 1.26%); type: functional; in short: as §2
HeLa [9] = assay: Induction of autophagy in human HeLa cells assessed as increase in LC3-II level measured after 24 hrs by Western blot analysis relative to control; type: functional
In short: (§3)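 HeLa cells (NCCS) exposed to compound for 24 h, then lysed; cellular proteins resolved by gel electrophoresis and immunoblotted for LC3-I, LC3-II and Beclin. Band levels expressed as fold change versus untreated control cells. The LC3-I/LC3-II ratio is taken from the same blots and also expressed as fold over control.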

HeLa [10] = assay: Induction of autophagy in human HeLa cells assessed as increase in LC3-1 level measured after 24 hrs by Western blot analysis relative to control; type: functional; in short: as §3
[11] = Induction of ERstress in human HeLa cells assessed as increase in BiP expression level measured after 24 hrs by Western blot analysis relative to control; type: functional; in short: as §1
HeLa [12] = assay: Induction of autophagy in human HeLa cells assessed as increase in beclin level measured after 24 hrs by confocal microscopic analysis relative to control; type: functional
In short: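 Immunofluorescence: HeLa cells treated 24 h, anti-Beclin primary then Alexa Fluor 594 secondary, DAPI counterstain; confocal microscopy, red signal as fold versus untreated control.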

[13] = Induction of ERstress in human HeLa cells assessed as increase in CHOP expression level measured after 24 hrs by confocal microscopic analysis relative to control; type: functional
In short: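 After 24 h treatment, HeLa cells probed with anti-CHOP primary antibody (4 h), then Alexa Fluor 594 secondary; nuclei DAPI-stained; confocal imaging, red signal expressed as fold over untreated cells.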

[14] = Induction of ERstress in human HeLa cells assessed as increase in PERK expression level measured after 24 hrs by Western blot analysis relative to control; type: functional; in short: as §1
[15] = Induction of ERstress in human HeLa cells assessed as increase in CHOP expression level measured after 24 hrs by Western blot analysis relative to control; type: functional; in short: as §1
[16] = Drug uptake in endoplasmic reticulum of human HeLa cells at 5 uM measured after 3 and 6 hrs by ER-tarcker dye based laser confocal microscopy; type: ADME, subcellular
In short: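 HeLa cells given 5 μM compound (intrinsically green fluorescent) for 3 h and 6 h, ER counterstained with ER-Tracker Red, imaged by confocal laser scanning microscopy; colocalization quantified as Pearson's and Mander's coefficients.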

HeLa [17] = assay: Induction of autophagy in human HeLa cells assessed as increase in beclin level measured after 24 hrs by Western blot analysis relative to control; type: functional
In short: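 Western blot: HeLa cells treated 24 h, lysed, proteins resolved by gel electrophoresis and probed for Beclin; fold change versus untreated cells.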

[18] = Induction of ERstress in human HeLa cells assessed as increase in IRE1-alpha expression level measured after 24 hrs by Western blot analysis relative to control; type: functional; in short: as §1
HeLa [19] = assay: Induction of apoptosis in human HeLa cells assessed as increase in late apoptotic cells level measured after 24 hrs in presence of 50 uM of chloroquine by annexin-V-PI staining based flow cytometry (reference value: 0.08%); type: functional; in short: as §2
HeLa [20] = assay: Induction of autophagy in human HeLa cells assessed as increase in LC3-I/LC3-II ratio level measured after 24 hrs by Western blot analysis relative to control; type: functional; in short: as §3

SMILES: O=S(=O)(N/N=C/c1c[nH]c2cc(Br)ccc12)c1ccc(Br)cc1
- Activity (HeLa [1]): Active
- cell killing at 30 µM (HeLa [2]): > 60%
- pIC50 (HeLa [3]): 4.80
- Activity (HeLa [4]): Active

SMILES: O=S(=O)(N/N=C/c1c[nH]c2cc(Br)ccc12)c1ccc(Cl)cc1
- cell killing at 30 µM (HeLa [2]): > 60%
- pIC50 (HeLa [3]): 4.74

SMILES: COc1ccc(S(=O)(=O)N/N=C/c2c[nH]c3cc(Br)ccc23)cc1
- cell killing at 30 µM (HeLa [2]): > 60%
- pIC50 (HeLa [3]): 4.72

SMILES: CN(C)c1cccc2c(S(=O)(=O)N/N=C/c3c[nH]c4cc(Br)ccc34)cccc12
- fold change (FC) [5]: 1.4
- Activity (HeLa [6]): 28.6%
- Activity (HeLa [7]): 17.8%
- Activity (HeLa [8]): 64.6%
- fold change (FC) (HeLa [9]): 10
- fold change (FC) (HeLa [1]): 5
- cell killing at 30 µM (HeLa [2]): > 60%
- fold change (FC) (HeLa [10]): 2.6
- fold change (FC) [11]: 1.6
- fold change (FC) (HeLa [12]): 8
- fold change (FC) [13]: 1.7
- fold change (FC) [14]: 1.6
- fold change (FC) [15]: 1.6
- pIC50 (HeLa [3]): 5.05
- Drug uptake [16]: Active
- fold change (FC) (HeLa [17]): 2
- fold change (FC) [18]: 1.8
- Activity (HeLa [19]): 62%
- fold change (FC) (HeLa [20]): 3.8
- Activity (HeLa [4]): Active
